The test system of assay [1] is Enterococcus faecium. Kind of assay: Antimicrobial activity against Enterococcus faecium isolate 3 with AMP-CIP-CTX-ERY-GEN-LVX-SXT-TEC-VAN resistance phenotype at bactericidal concentration within 30 mins. Type of assay: functional, organism-based. The method in brief: (§1)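 Time-kill in 10 mM sodium phosphate buffer, pH 7.4: 1 × 10^7 CFU/ml mid-log clinical isolate (10 μl) exposed at 37°C to peptide at the 1.5-h bactericidal concentration or twofold that, in 100 μl. Samples taken from 2 min onward, plated on tryptone soy agar, CFU counted after 24 h at 37°C. Killing taken as ≥3 log10 CFU/ml drop.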

Assay [2] concerns Acinetobacter baumannii. Description: Bactericidal activity against Acinetobacter baumannii isolate 2 with AMP-CFZ-CIP-LVX-PIP-SXT resistance phenotype assessed as concentration required for >= 3 log10 CFU/ml reduction in viable bacteria in sodium phosphate buffer at pH 7.4 after 1.5 hrs by liquid microdilution assay. In kind it is functional. The method in brief: (§2)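 Clinical multidrug-resistant isolates grown to mid-log in tryptone soy broth and stored frozen. Exponential cells resuspended in 10 mM sodium phosphate buffer, pH 7.4, at 1 × 10^7 CFU/ml; 10 μl incubated with graded peptide concentrations in 100 μl at 37°C for 1.5 h. Plated on tryptone soy agar, CFU read after 24 h at 37°C. Peptide stocks in 20% ethanol.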
For orientation: In broth dilution the organism is exposed to a series of concentrations in liquid medium.

The test system of assay [3] is Pseudomonas aeruginosa. Kind of assay: Bactericidal activity against Pseudomonas aeruginosa isolate 2 with AMP-CFZ-CIP-CTX-CXM-GEN-LVX-IPM-MEM-SXT-TET resistance phenotype assessed as concentration required for >= 3 log10 CFU/ml reduction in viable bacteria in sodium phosphate buffer at pH 7.4 after 1.5 hrs by liquid microdilution assay. Type of assay: functional. In outline:
as §2

Assay [4] concerns Stenotrophomonas maltophilia. Description: Antimicrobial activity against Stenotrophomonas maltophilia isolate 2 with AMK-CIP-CTX-IPM-MEM-SAM-TZP resistance phenotype assessed as assessed as time to kill at twofold bactericidal concentration. Type of assay: functional. In outline:
as §1

Assay [5] concerns Staphylococcus aureus. Kind of assay: Bactericidal activity against Staphylococcus aureus isolate 1 with AMC-AMP-CIP-ERY-GEN-OXA-RIF resistance phenotype assessed as concentration required for >= 3 log10 CFU/ml reduction in viable bacteria in 20% heat-inactivated human serum after 1.5 hrs by liquid microdilution assay. In kind it is functional. The method in brief: (§3)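 The buffer microdilution kill assay (1 × 10^7 CFU/ml mid-log cells, 10 μl in 100 μl, 37°C, 1.5 h, CFU on tryptone soy agar after 24 h) with serum added to 20% or 40% final. Serum was pooled from five healthy donors, clotted at room temperature, spun at 300 × g and heat-inactivated at 56°C for 30 min.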

In assay [6] the test system is Enterococcus faecium. Kind of assay: Bactericidal activity against Enterococcus faecium isolate 3 with AMP-CIP-CTX-ERY-GEN-LVX-SXT-TEC-VAN resistance phenotype assessed as concentration required for >= 3 log10 CFU/ml reduction in viable bacteria in sodium phosphate buffer at pH 7.4 after 1.5 hrs by liquid microdilution assay. Type of assay: functional. The method in brief:
as §2

Assay [7] has as its system Stenotrophomonas maltophilia. Kind of assay: Bactericidal activity against Stenotrophomonas maltophilia isolate 1 with AMK-CIP-CTX-IPM-MEM-SAM-TZP resistance phenotype assessed as concentration required for >= 3 log10 CFU/ml reduction in viable bacteria in sodium phosphate buffer at pH 7.4 after 1.5 hrs by liquid microdilution assay. In kind it is functional. In outline: as §2

For assay [8], the system named is Pseudomonas aeruginosa. Description: Antimicrobial activity against Pseudomonas aeruginosa isolate 1 with AMP-CFZ-CIP-CTX-CXM-GEN-LVX-SXT-TET resistance phenotype at twofold bactericidal concentration after 10 to 30 mins by time kill assay. Type of assay: functional, organism-based. In outline:
as §1

In assay [9] the test system is Stenotrophomonas maltophilia. Kind of assay: Bactericidal activity against Stenotrophomonas maltophilia isolate 4 with AMK-CAZ-CIP-FEP-IPM-SAM-TZP resistance phenotype assessed as concentration required for >= 3 log10 CFU/ml reduction in viable bacteria in sodium phosphate buffer at pH 7.4 after 1.5 hrs by liquid microdilution assay. In kind it is functional. In outline:
as §2

The test system of assay [10] is Pseudomonas aeruginosa. Description: Antimicrobial activity against Pseudomonas aeruginosa isolate 1 with AMP-CFZ-CIP-CTX-CXM-GEN-LVX-SXT-TET resistance phenotype at bactericidal concentration after 30 mins by time kill assay. In kind it is functional, organism-based. In outline: as §1
Assay [11] relates to Acinetobacter baumannii. Description: Bactericidal activity against Acinetobacter baumannii isolate 3 with AMP-AMC-CFZ-CIP-IPM-SXT-TET-TOB resistance phenotype assessed as concentration required for >= 3 log10 CFU/ml reduction in viable bacteria in 20% heat-inactivated human serum after 1.5 hrs by liquid microdilution assay. Type of assay: functional. The method in brief:
as §3

The test system of assay [12] is Stenotrophomonas maltophilia. Kind of assay: Bactericidal activity against Stenotrophomonas maltophilia isolate 2 with AMK-CIP-CTX-IPM-MEM-SAM-TZP resistance phenotype assessed as concentration required for >= 3 log10 CFU/ml reduction in viable bacteria in 20% heat-inactivated human serum after 1.5 hrs by liquid microdilution assay. In kind it is functional. The method in brief: as §3

Assay [13] relates to Staphylococcus aureus. Kind of assay: Antimicrobial activity against Staphylococcus aureus isolate 1 with AMC-AMP-CIP-ERY-GEN-OXA-RIF resistance phenotype at bactericidal concentration within 30 mins. In kind it is functional, organism-based. The method in brief:
as §1

The test system of assay [14] is Staphylococcus aureus. Description: Bactericidal activity against Staphylococcus aureus isolate 2 with AMC-AMP-CIP-ERY-GEN-LVX-OXA-RIF-TET resistance phenotype assessed as concentration required for >= 3 log10 CFU/ml reduction in viable bacteria in sodium phosphate buffer at pH 7.4 after 1.5 hrs by liquid microdilution assay. Type of assay: functional. The method in brief:
as §2

The subject of assay [15] is Acinetobacter baumannii. Kind of assay: Bactericidal activity against Acinetobacter baumannii isolate 3 with AMP-AMC-CFZ-CIP-IPM-SXT-TET-TOB resistance phenotype assessed as concentration required for >= 3 log10 CFU/ml reduction in viable bacteria in 40% heat-inactivated human serum after 1.5 hrs by liquid microdilution assay. In kind it is functional. In outline: as §3

For assay [16], the system named is Enterococcus faecium. Description: Antimicrobial activity against Enterococcus faecium isolate 3 with AMP-CIP-CTX-ERY-GEN-LVX-SXT-TEC-VAN resistance phenotype at twofold the bactericidal concentration within 30 mins. In kind it is functional, organism-based. In outline:
as §1

The test system of assay [17] is Pseudomonas aeruginosa. Description: Bactericidal activity against Pseudomonas aeruginosa isolate 1 with AMP-CFZ-CIP-CTX-CXM-GEN-LVX-SXT-TET resistance phenotype assessed as concentration required for >= 3 log10 CFU/ml reduction in viable bacteria in 20% heat-inactivated human serum after 1.5 hrs by liquid microdilution assay. In kind it is functional. In outline: as §3

Assay [18] relates to Staphylococcus aureus. Kind of assay: Bactericidal activity against Staphylococcus aureus isolate 3 with AMC-AMP-CIP-ERY-GEN-LVX-OXA resistance phenotype assessed as concentration required for >= 3 log10 CFU/ml reduction in viable bacteria in sodium phosphate buffer at pH 7.4 after 1.5 hrs by liquid microdilution assay. In kind it is functional. The method in brief:
as §2

Assay [19] has as its system Acinetobacter baumannii. Kind of assay: Bactericidal activity against Acinetobacter baumannii isolate 1 with AMP-AMC-CFZ-CIP-IPM-LVX-PIP-SXT-TET resistance phenotype assessed as concentration required for >= 3 log10 CFU/ml reduction in viable bacteria in sodium phosphate buffer at pH 7.4 after 1.5 hrs by liquid microdilution assay. In kind it is functional. The method in brief: as §2

Assay [20] has as its system Pseudomonas aeruginosa. Kind of assay: Bactericidal activity against Pseudomonas aeruginosa isolate 3 with AMP-CFZ-CTX-CIP-GEN-IPM-LVX-SXT-TET-TOB resistance phenotype assessed as concentration required for >= 3 log10 CFU/ml reduction in viable bacteria in sodium phosphate buffer at pH 7.4 after 1.5 hrs by liquid microdilution assay. Type of assay: functional. The method in brief: as §2

Assay [21] relates to Acinetobacter baumannii. Kind of assay: Bactericidal activity against Acinetobacter baumannii isolate 3 with AMP-AMC-CFZ-CIP-IPM-SXT-TET-TOB resistance phenotype assessed as concentration required for >= 3 log10 CFU/ml reduction in viable bacteria in sodium phosphate buffer at pH 7.4 after 1.5 hrs by liquid microdilution assay. In kind it is functional. In outline:
as §2

The source made the active and inactive calls. The rule behind the calls is not given here.

With H-GIFSKLAGKKLKNLLISG-NH2, the outcome in the assay with Enterococcus faecium [1], in the assay with Pseudomonas aeruginosa [10], in the assay on Staphylococcus aureus [13] and in the assay on Enterococcus faecium [16] was inactive. Also, the Activity was 0.5 µM in the assay with Acinetobacter baumannii [2]; 1 µM with Pseudomonas aeruginosa [3]; 64 µM with Staphylococcus aureus [5]; 2 µM in the assay with Enterococcus faecium [6]; 0.5 µM in [7]; 0.5 µM in assay [9]. For the same substance, the Activity in the assay on Acinetobacter baumannii [11] is 16 µM; in assay [12] it was 8 µM; with Staphylococcus aureus [14], 16 µM; in the assay on Acinetobacter baumannii [15], 32 µM; with Pseudomonas aeruginosa [17], 4 µM; in the assay with Staphylococcus aureus [18], 8 µM. For the same substance, the figures for the Activity in the assay on Acinetobacter baumannii [19], with Pseudomonas aeruginosa [20] and in the assay on Acinetobacter baumannii [21] were 0.5 µM, 0.5 µM and 1 µM, respectively. Besides, the Time in assay [4] worked out at 2 min. In addition, the outcome in the assay on Pseudomonas aeruginosa [8] was Active.

For the origin of these results see ChEMBL document CHEMBL1151458, “Comparative analysis of the bactericidal activities of amphibian peptide analogues against multidrug-resistant nosocomial bacterial strains” (2008).
